Laboratory results published in ChEMBL document CHEMBL4354828, “Discovery of Taniborbactam (VNRX-5133): A Broad-Spectrum Serine- and Metallo-β-lactamase Inhibitor for Carbapenem-Resistant Bacterial Infections” (J Med Chem, 2020).
Values after ≈ are worked out from the molar mass of the structure shown.

Tests used:
[1] = Inhibition of bacterial KPC-2 using imipenem as substrate preincubated for 15 mins followed by susbtrate addition and measured after 10 mins by spectrophotometric method; set-up: species or system Bacteria
[2] = Inhibition of bacterial AmpC using nitrocefin as substrate preincubated for 15 mins followed by susbtrate addition and measured after 10 mins by spectrophotometric method; set-up: species or system Bacteria
[3] = Inhibition of bacterial OXA-48 using nitrocefin as substrate preincubated for 15 mins followed by susbtrate addition and measured after 10 mins by spectrophotometric method; set-up: species or system Bacteria
[4] = Inhibition of bacterial VIM-2 using nitrocefin as substrate preincubated for 15 mins followed by susbtrate addition and measured after 10 mins by spectrophotometric method; set-up: species or system Bacteria
Outline: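 Purified β-lactamase inhibition. IC50 values are the average of duplicates unless otherwise indicated.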

Klebsiella pneumoniae [5] = test: Inhibition of KPC-2 in Klebsiella pneumoniae assessed as meropenem antibacterial activity at 4 ug/ml after 16 to 20 hrs by CLSI-based microbroth dilution method (Rvb >= […] ug/ml)
Klebsiella pneumoniae [6] = test: Inhibition of OXA-48 in Klebsiella pneumoniae assessed as meropenem antibacterial activity at 4 ug/ml after 16 to 20 hrs by CLSI-based microbroth dilution method (Rvb >= […] ug/ml)
Klebsiella pneumoniae [7] = test: Inhibition of VIM-4 in Klebsiella pneumoniae assessed as meropenem antibacterial activity at 4 ug/ml after 16 to 20 hrs by CLSI-based microbroth dilution method (Rvb >= […] ug/ml)
[8] = target: Beta-lactamase VIM-2 (Pseudomonas aeruginosa) (UniProt Q9K2N0); test: Inhibition of VIM-2 in Pseudomonas aeruginosa assessed as meropenem antibacterial activity at 4 ug/ml after 16 to 20 hrs by CLSI-based microbroth dilution method (Rvb >= […] ug/ml)
[9] = system: Klebsiella pneumoniae ATCC BAA-1705; test: Inhibition of KPC-2 in Klebsiella pneumoniae ATCC BAA 1705 assessed as piperacillin antibacterial activity at 16 ug/ml after 16 to 20 hrs by CLSI-based microbroth dilution method (Rvb > […] ug/ml)
Klebsiella pneumoniae [10] = test: Inhibition of VIM-27/CTX-M-15/SHV-11/OXA-1 in Klebsiella pneumoniae CDC-0040 assessed as piperacillin antibacterial activity at 16 ug/ml after 16 to 20 hrs by CLSI-based microbroth dilution method
Escherichia coli [11] = test: Inhibition of NDM-1/CMY-6/OXA-1 in Escherichia coli CDC-0055 assessed as piperacillin antibacterial activity at 16 ug/ml after 16 to 20 hrs by CLSI-based microbroth dilution method
Outline: (§1)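 MDR β-lactamase-producing Gram-negative clinical isolates. […] MIC was reported as the inhibitor concentration that restores the partner's antibacterial activity.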

Klebsiella pneumoniae [12] = test: Inhibition of OXA-232/OXA-9/TEM-1A/CTX-M-15/OXA-1 in Klebsiella pneumoniae CDC-0066 assessed as piperacillin antibacterial activity at 16 ug/ml after 16 to 20 hrs by CLSI-based microbroth dilution method (Rvb > […] ug/ml)
Pseudomonas aeruginosa [13] = test: Inhibition of KPC-2/PDC-42 in Pseudomonas aeruginosa CDC-0356 assessed as piperacillin antibacterial activity at 16 ug/ml after 16 to 20 hrs by CLSI-based microbroth dilution method (Rvb > […] ug/ml)
Klebsiella pneumoniae [14] = test: Inhibition of KPC-2/SHV12/TEM-1 in Klebsiella pneumoniae CDC-0361 assessed as piperacillin antibacterial activity at 16 ug/ml after 16 to 20 hrs by CLSI-based microbroth dilution method (Rvb > […] ug/ml)
Escherichia coli [15] = test: Inhibition of NDM in Escherichia coli CDC-0452 assessed as piperacillin antibacterial activity at 16 ug/ml after 16 to 20 hrs by CLSI-based microbroth dilution method (Rvb > […] ug/ml)
[16] = system: Klebsiella pneumoniae ATCC BAA-1705; test: Inhibition of KPC-2 in Klebsiella pneumoniae ATCC BAA 1705 assessed as cefepime antibacterial activity at 8 ug/ml after 16 to 20 hrs by CLSI-based microbroth dilution method; outline: as §1
Klebsiella pneumoniae [17] = test: Inhibition of VIM-27/CTX-M-15/SHV-11/OXA-1 in Klebsiella pneumoniae CDC-0040 assessed as cefepime antibacterial activity at 8 ug/ml after 16 to 20 hrs by CLSI-based microbroth dilution method
Escherichia coli [18] = test: Inhibition of NDM-1/CMY-6/OXA-1 in Escherichia coli CDC-0055 assessed as cefepime antibacterial activity at 8 ug/ml after 16 to 20 hrs by CLSI-based microbroth dilution method; outline: as §1
Klebsiella pneumoniae [19] = test: Inhibition of OXA-232/OXA-9/TEM-1A/CTX-M-15/OXA-1 in Klebsiella pneumoniae CDC-0066 assessed as cefepime antibacterial activity at 8 ug/ml after 16 to 20 hrs by CLSI-based microbroth dilution method (Rvb > […] ug/ml)
Pseudomonas aeruginosa [20] = test: Inhibition of KPC-2/PDC-42 in Pseudomonas aeruginosa CDC-0356 assessed as cefepime antibacterial activity at 8 ug/ml after 16 to 20 hrs by CLSI-based microbroth dilution method (Rvb > […] ug/ml)
Klebsiella pneumoniae [21] = test: Inhibition of KPC-2/SHV12/TEM-1 in Klebsiella pneumoniae CDC-0361 assessed as cefepime antibacterial activity at 8 ug/ml after 16 to 20 hrs by CLSI-based microbroth dilution method (reference value: […] ug/ml)
Escherichia coli [22] = test: Inhibition of NDM in Escherichia coli CDC-0452 assessed as cefepime antibacterial activity after 16 to 20 hrs by CLSI-based microbroth dilution method (reference value: […] ug/ml)
[23] = system: Klebsiella pneumoniae ATCC BAA-1705; test: Inhibition of KPC-2 in Klebsiella pneumoniae ATCC BAA 1705 assessed as meropenem antibacterial activity at 4 ug/ml after 16 to 20 hrs by CLSI-based microbroth dilution method (reference value: […] ug/ml)
Klebsiella pneumoniae [24] = test: Inhibition of VIM-27/CTX-M-15/SHV-11/OXA-1 in Klebsiella pneumoniae CDC-0040 assessed as meropenem antibacterial activity at 4 ug/ml after 16 to 20 hrs by CLSI-based microbroth dilution method
Escherichia coli [25] = test: Inhibition of NDM-1/CMY-6/OXA-1 in Escherichia coli CDC-0055 assessed as meropenem antibacterial activity at 4 ug/ml after 16 to 20 hrs by CLSI-based microbroth dilution method (reference value: […] ug/ml)
Klebsiella pneumoniae [26] = test: Inhibition of OXA-232/OXA-9/TEM-1A/CTX-M-15/OXA-1 in Klebsiella pneumoniae CDC-0066 assessed as meropenem antibacterial activity at 4 ug/ml after 16 to 20 hrs by CLSI-based microbroth dilution method (reference value: […] ug/ml)
Pseudomonas aeruginosa [27] = test: Inhibition of KPC-2/PDC-42 in Pseudomonas aeruginosa CDC-0356 assessed as meropenem antibacterial activity at 4 ug/ml after 16 to 20 hrs by CLSI-based microbroth dilution method (reference value: […] ug/ml)
Klebsiella pneumoniae [28] = test: Inhibition of KPC-2/SHV12/TEM-1 in Klebsiella pneumoniae CDC-0361 assessed as meropenem antibacterial activity at 4 ug/ml after 16 to 20 hrs by CLSI-based microbroth dilution method (reference value: […] ug/ml)
Escherichia coli [29] = test: Inhibition of NDM in Escherichia coli CDC-0452 assessed as meropenem antibacterial activity at 4 ug/ml after 16 to 20 hrs by CLSI-based microbroth dilution method (reference value: […] ug/ml)
Pseudomonas aeruginosa [30] = test: Inhibition of VIM in Pseudomonas aeruginosa CDC-0457 assessed as cefepime antibacterial activity at 8 ug/ml after 16 to 20 hrs by CLSI-based microbroth dilution method
Pseudomonas aeruginosa [31] = test: Inhibition of VIM in Pseudomonas aeruginosa CDC-0457 assessed as meropenem antibacterial activity at 4 ug/ml after 16 to 20 hrs by CLSI-based microbroth dilution method
Pseudomonas aeruginosa [32] = test: Inhibition of VIM in Pseudomonas aeruginosa CDC-0457 assessed as piperacillin antibacterial activity at 16 ug/ml after 16 to 20 hrs by CLSI-based microbroth dilution method

With `CS(=O)(=O)NCCN[C@H]1CC[C@H](CC(=O)N[C@H]2Cc3cccc(C(=O)O)c3OB2O)CC1` the IC50 [1] was 17 nM, the IC50 [2] was 6 nM and the IC50 [3] was 499 nM. For the same compound, the IC50 [4] was 110 nM, the MIC (Klebsiella pneumoniae [5]) was 4 µg/mL (≈ 8.56 µM) and the MIC (Klebsiella pneumoniae [6]) was 8 µg/mL (≈ 17.1 µM). It also gave an MIC (Klebsiella pneumoniae [7]) of 8 µg/mL (≈ 17.1 µM) and an MIC [8] of 16 µg/mL (≈ 34.2 µM).

`O=C(C[C@H]1CC[C@H](NCCO)CC1)N[C@H]1Cc2cccc(C(=O)O)c2OB1O` showed an IC50 [1] of 17 nM, an IC50 [2] of 10 nM and an IC50 [3] of 7550 nM. The IC50 [4] was 1400 nM, the MIC (Klebsiella pneumoniae [5]) was 2 µg/mL (≈ 5.12 µM) and the MIC (Klebsiella pneumoniae [6]) was 2 µg/mL (≈ 5.12 µM). For the same compound, the MIC (Klebsiella pneumoniae [7]) was 0.5 µg/mL (≈ 1.28 µM) and the MIC [8] was 4 µg/mL (≈ 10.2 µM).

`CC(=O)N[C@H]1Cc2cccc(C(=O)O)c2OB1O` gave an MIC [9] of 2 µg/mL (≈ 8.03 µM), an MIC (Klebsiella pneumoniae [10]) greater than 16 µg/mL and an MIC (Escherichia coli [11]) greater than 16 µg/mL. It also gave an MIC (Klebsiella pneumoniae [12]) greater than 16 µg/mL, an MIC (Pseudomonas aeruginosa [13]) of 2 µg/mL (≈ 8.03 µM) and an MIC (Klebsiella pneumoniae [14]) of 2 µg/mL (≈ 8.03 µM). For the same compound, the MIC (Escherichia coli [15]) was greater than 16 µg/mL, the MIC [16] was 7.9 ng/mL (≈ 0.0317 µM) and the MIC (Klebsiella pneumoniae [17]) was greater than 16 µg/mL. The MIC (Escherichia coli [18]) was greater than 16 µg/mL, the MIC (Klebsiella pneumoniae [19]) was 1 µg/mL (≈ 4.02 µM) and the MIC (Pseudomonas aeruginosa [20]) was 2 µg/mL (≈ 8.03 µM). The MIC (Klebsiella pneumoniae [21]) was 7.9 ng/mL (≈ 0.0317 µM), the MIC (Escherichia coli [22]) was 8 µg/mL (≈ 32.1 µM) and the MIC [23] was 7.9 ng/mL (≈ 0.0317 µM). The MIC (Klebsiella pneumoniae [24]) was greater than 16 µg/mL, the MIC (Escherichia coli [25]) was 16 µg/mL (≈ 64.2 µM) and the MIC (Klebsiella pneumoniae [26]) was 2 µg/mL (≈ 8.03 µM). The MIC (Pseudomonas aeruginosa [27]) was 2 µg/mL (≈ 8.03 µM), the MIC (Klebsiella pneumoniae [28]) was 7.9 ng/mL (≈ 0.0317 µM) and the MIC (Escherichia coli [29]) was 8 µg/mL (≈ 32.1 µM). The MIC (Pseudomonas aeruginosa [30]) was greater than 16 µg/mL, the MIC (Pseudomonas aeruginosa [31]) was greater than 16 µg/mL and the MIC (Pseudomonas aeruginosa [32]) was greater than 16 µg/mL.

Compound `N=C(N)NCCN[C@H]1CC[C@H](CC(=O)N[C@H]2Cc3cccc(C(=O)O)c3OB2O)CC1` has an IC50 [1] of 27 nM, an IC50 [2] of 6 nM and an IC50 [3] of 1590 nM. For the same compound, the IC50 [4] was 86 nM, the MIC (Klebsiella pneumoniae [5]) was 1 µg/mL (≈ 2.32 µM) and the MIC (Klebsiella pneumoniae [6]) was 2 µg/mL (≈ 4.64 µM). It also gave an MIC (Klebsiella pneumoniae [7]) of 0.06 µg/mL (≈ 0.139 µM) and an MIC [8] of 0.5 µg/mL (≈ 1.16 µM).

With `NCCNc1ccc(CC(=O)N[C@H]2Cc3cccc(C(=O)O)c3OB2O)cc1` the IC50 [1] was 22 nM, the IC50 [2] was 5 nM and the IC50 [3] was 288 nM. It also gave an IC50 [4] of 491 nM, an MIC (Klebsiella pneumoniae [5]) of 1 µg/mL (≈ 2.61 µM) and an MIC (Klebsiella pneumoniae [6]) of 1 µg/mL (≈ 2.61 µM). The MIC (Klebsiella pneumoniae [7]) was 8 µg/mL (≈ 20.9 µM) and the MIC [8] was 0.5 µg/mL (≈ 1.3 µM).

With `O=C(C[C@H]1CC[C@H](NCc2cnc[nH]2)CC1)N[C@H]1Cc2cccc(C(=O)O)c2OB1O` the IC50 [1] was 36 nM, the IC50 [2] was 14 nM and the IC50 [3] was 454 nM. For the same compound, the IC50 [4] was 477 nM, the MIC (Klebsiella pneumoniae [5]) was 1 µg/mL (≈ 2.35 µM) and the MIC (Klebsiella pneumoniae [6]) was 8 µg/mL (≈ 18.8 µM). It also gave an MIC (Klebsiella pneumoniae [7]) of 8 µg/mL (≈ 18.8 µM) and an MIC [8] of 1 µg/mL (≈ 2.35 µM).

For `CNCCN[C@H]1CC[C@H](CC(=O)N[C@H]2Cc3cccc(C(=O)O)c3OB2O)CC1`, the IC50 [1] was 12 nM, the IC50 [2] was 11 nM and the IC50 [3] was 579 nM. The IC50 [4] was 2 nM, the MIC (Klebsiella pneumoniae [5]) was 0.5 µg/mL (≈ 1.24 µM) and the MIC (Klebsiella pneumoniae [6]) was 2 µg/mL (≈ 4.96 µM). It also gave an MIC (Klebsiella pneumoniae [7]) of 0.5 µg/mL (≈ 1.24 µM).
